Measured values published in ChEMBL document CHEMBL1127380, “(4-[18F]fluoro-3-iodobenzyl)guanidine, a potential MIBG analogue for positron emission tomography” (J Med Chem, 1994).
Each block holds one compound with its values, some of them ahead of it.

Legend:
Mus musculus [1] = organism: Mus musculus; experiment: Tissue distribution expressed as percentage injected dose per gram of tissue in normal mice heart after 4 hour; type: ADME, organism-based; conditions: in vivo
Outline: (§1)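 Normal BALB/c mice, 26–29 g, given 4 μCi of the nca 18F tracer via tail vein. Groups killed with halothane at 1, 2 or 4 h post-injection. Tissues washed in saline, blot-dried, weighed and γ-counted for ¹⁸F. Values are mean ± SD as % ID/g; n = 10 at 1 and 2 h, n = 5 at 4 h.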

Mus musculus [2] = organism: Mus musculus; experiment: Tissue distribution expressed as percentage injected dose per gram of tissue in normal mice adrenals after 1 hour; type: ADME, organism-based, Adrenal gland; conditions: in vivo; outline: as §1
Mus musculus [3] = organism: Mus musculus; experiment: Tissue distribution expressed as percentage injected dose per gram of tissue in normal mice adrenals after 4 hour; type: ADME, organism-based, Adrenal gland; conditions: in vivo; outline: as §1
Mus musculus [4] = organism: Mus musculus; experiment: tissue distribution expressed as percentage injected dose per gram of tissue in normal mice heart after 1 hour; type: ADME, organism-based; conditions: in vivo
Mus musculus [5] = organism: Mus musculus; experiment: Tissue distribution expressed as percentage injected dose per gram of tissue in normal mice lungs after 4 hour; type: ADME, organism-based, Lung; conditions: in vivo; outline: as §1
Mus musculus [6] = organism: Mus musculus; experiment: Tissue distribution expressed as percentage injected dose per gram of tissue in normal mice muscle after 1 hour; type: ADME, organism-based; conditions: in vivo; outline: as §1
Mus musculus [7] = organism: Mus musculus; experiment: Tissue distribution expressed as percentage injected dose per gram of tissue in normal mice kidney after 4 hour; type: ADME, organism-based; conditions: in vivo; outline: as §1
Mus musculus [8] = organism: Mus musculus; experiment: Tissue distribution expressed as percentage injected dose per gram of tissue in normal mice bone after 2 hour; type: ADME, organism-based, Bone element; conditions: in vivo; outline: as §1
Mus musculus [9] = organism: Mus musculus; experiment: Tissue distribution expressed as percentage injected dose per gram of tissue in normal mice small intestine after 4 hour; type: ADME, organism-based; conditions: in vivo; outline: as §1
Mus musculus [10] = organism: Mus musculus; experiment: Tissue distribution expressed as percentage injected dose per gram of tissue in normal mice adrenals after 2 hour; type: ADME, organism-based, Adrenal gland; conditions: in vivo; outline: as §1
Mus musculus [11] = organism: Mus musculus; experiment: Tissue distribution expressed as percentage injected dose per gram of tissue in normal mice brain after 4 hour; type: ADME, organism-based; conditions: in vivo; outline: as §1
Mus musculus [12] = organism: Mus musculus; experiment: Tissue distribution expressed as percentage injected dose per gram of tissue in normal mice thyroid after 4 hour; type: ADME, organism-based, Thyroid gland; conditions: in vivo; outline: as §1
Mus musculus [13] = organism: Mus musculus; experiment: Tissue distribution expressed as percentage injected dose per gram of tissue in normal mice liver after 1 hour; type: ADME, organism-based; conditions: in vivo; outline: as §1
Mus musculus [14] = organism: Mus musculus; experiment: Tissue distribution expressed as percentage injected dose per gram of tissue in normal mice small intestine after 2 hour; type: ADME, organism-based; conditions: in vivo; outline: as §1
Mus musculus [15] = organism: Mus musculus; experiment: Tissue distribution expressed as percentage injected dose per gram of tissue in normal mice heart after 2 hour; type: ADME, organism-based; conditions: in vivo; outline: as §1
Mus musculus [16] = organism: Mus musculus; experiment: Tissue distribution expressed as percentage injected dose per gram of tissue in normal mice spleen after 4 hour; type: ADME, organism-based; conditions: in vivo; outline: as §1
Mus musculus [17] = organism: Mus musculus; experiment: Tissue distribution expressed as percentage injected dose per gram of tissue in normal mice bone after 1 hour; type: ADME, organism-based, Bone element; conditions: in vivo; outline: as §1
Mus musculus [18] = organism: Mus musculus; experiment: Tissue distribution expressed as percentage injected dose per gram of tissue in normal mice muscle after 4 hour; type: ADME, organism-based; conditions: in vivo; outline: as §1
Mus musculus [19] = organism: Mus musculus; experiment: Tissue distribution expressed as percentage injected dose per gram of tissue in normal mice spleen after 2 hour; type: ADME, organism-based; conditions: in vivo; outline: as §1
Mus musculus [20] = organism: Mus musculus; experiment: Tissue distribution expressed as percentage injected dose per gram of tissue in normal mice spleen after 1 hour; type: ADME, organism-based; conditions: in vivo; outline: as §1
Mus musculus [21] = organism: Mus musculus; experiment: Tissue distribution expressed as percentage injected dose per gram of tissue in normal mice blood after 2 hour; type: ADME, organism-based; conditions: in vivo; outline: as §1
SK-N-SH = experiment: The compound was tested for the concentration of inhibition by unlabelled analogues to SK-N-SH human neuroblastoma cells; type: functional, cell-based
Outline: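 SK-N-SH neuroblastoma cells, 4 × 10⁵/well, with about 1 μCi 18F-labelled tracer or 0.1 μCi nca [¹²⁵I]MIBG plus graded concentrations of unlabelled benzylguanidines, in triplicate; 2 h at 37 °C. Nonspecific binding: 1 μM desipramine preincubation, 30 min. Cells washed twice in PBS, lysed in 0.5 N NaOH, γ-counted. Specific binding as % of control plotted against inhibitor concentration.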

Mus musculus [22] = organism: Mus musculus; experiment: Tissue distribution expressed as percentage injected dose per gram of tissue in normal mice blood after 4 hour; type: ADME, organism-based; conditions: in vivo; outline: as §1
Mus musculus [23] = organism: Mus musculus; experiment: Tissue distribution expressed as percentage injected dose per gram of tissue in normal mice heart after 1 hour; type: ADME, organism-based; conditions: in vivo; outline: as §1
Mus musculus [24] = organism: Mus musculus; experiment: Tissue distribution expressed as percentage injected dose per gram of tissue in normal mice thyroid after 1 hour; type: ADME, organism-based, Thyroid gland; conditions: in vivo; outline: as §1
Mus musculus [25] = organism: Mus musculus; experiment: Tissue distribution expressed as percentage injected dose per gram of tissue in normal mice thyroid after 2 hour; type: ADME, organism-based, Thyroid gland; conditions: in vivo; outline: as §1
Mus musculus [26] = organism: Mus musculus; experiment: Tissue distribution expressed as percentage injected dose per gram of tissue in normal mice liver after 2 hour; type: ADME, organism-based; conditions: in vivo; outline: as §1
Mus musculus [27] = organism: Mus musculus; experiment: Tissue distribution expressed as percentage injected dose per gram of tissue in normal mice liver after 4 hour; type: ADME, organism-based; conditions: in vivo; outline: as §1
Mus musculus [28] = organism: Mus musculus; experiment: Tissue distribution expressed as percentage injected dose per gram of tissue in normal mice bone after 4 hour; type: ADME, organism-based, Bone element; conditions: in vivo; outline: as §1
Mus musculus [29] = organism: Mus musculus; experiment: Tissue distribution expressed as percentage injected dose per gram of tissue in normal mice small intestine after 1 hour; type: ADME, organism-based; conditions: in vivo; outline: as §1
Mus musculus [30] = organism: Mus musculus; experiment: Tissue distribution expressed as percentage injected dose per gram of tissue in normal mice lungs after 1 hour; type: ADME, organism-based, Lung; conditions: in vivo; outline: as §1
Mus musculus [31] = organism: Mus musculus; experiment: Tissue distribution expressed as percentage injected dose per gram of tissue in normal mice stomach after 2 hour; type: ADME, organism-based; conditions: in vivo; outline: as §1
Mus musculus [32] = organism: Mus musculus; experiment: Tissue distribution expressed as percentage injected dose per gram of tissue in normal mice brain after 1 hour; type: ADME, organism-based; conditions: in vivo; outline: as §1
Mus musculus [33] = organism: Mus musculus; experiment: Tissue distribution expressed as percentage injected dose per gram of tissue in normal mice lungs after 2 hour; type: ADME, organism-based, Lung; conditions: in vivo; outline: as §1
Mus musculus [34] = organism: Mus musculus; experiment: Tissue distribution expressed as percentage injected dose per gram of tissue in normal mice blood after 1 hour; type: ADME, organism-based; conditions: in vivo; outline: as §1
Mus musculus [35] = organism: Mus musculus; experiment: Tissue distribution expressed as percentage injected dose per gram of tissue in normal mice stomach after 1 hour; type: ADME, organism-based; conditions: in vivo; outline: as §1
Mus musculus [36] = organism: Mus musculus; experiment: Tissue distribution expressed as percentage injected dose per gram of tissue in normal mice large intestine after 1 hour; type: ADME, organism-based; conditions: in vivo; outline: as §1
Mus musculus [37] = organism: Mus musculus; experiment: Tissue distribution expressed as percentage injected dose per gram of tissue in normal mice brain after 2 hour; type: ADME, organism-based; conditions: in vivo; outline: as §1
Mus musculus [38] = organism: Mus musculus; experiment: Tissue distribution expressed as percentage injected dose per gram of tissue in normal mice stomach after 4 hour; type: ADME, organism-based; conditions: in vivo; outline: as §1
Mus musculus [39] = organism: Mus musculus; experiment: Tissue distribution expressed as percentage injected dose per gram of tissue in normal mice large intestine after 2 hour; type: ADME, organism-based; conditions: in vivo; outline: as §1
Mus musculus [40] = organism: Mus musculus; experiment: Tissue distribution expressed as percentage injected dose per gram of tissue in normal mice kidney after 2 hour; type: ADME, organism-based; conditions: in vivo; outline: as §1
Mus musculus [41] = organism: Mus musculus; experiment: Tissue distribution expressed as percentage injected dose per gram of tissue in normal mice large intestine after 4 hour; type: ADME, organism-based; conditions: in vivo; outline: as §1
Mus musculus [42] = organism: Mus musculus; experiment: Tissue distribution expressed as percentage injected dose per gram of tissue in normal mice kidney after 1 hour; type: ADME, organism-based; conditions: in vivo; outline: as §1
Mus musculus [43] = organism: Mus musculus; experiment: Tissue distribution expressed as percentage injected dose per gram of tissue in normal mice muscle after 2 hour; type: ADME, organism-based; conditions: in vivo; outline: as §1

ID/g (Mus musculus [1]): 5.9% | ID/g (Mus musculus [2]): 15.3% | ID/g (Mus musculus [3]): 20.3% | ID/g (Mus musculus [4]): 9.7%
SMILES: N=C(N)NCc1ccc(F)cc1

ID/g (Mus musculus [5]): 4% | ID/g (Mus musculus [6]): 1.7% | ID/g (Mus musculus [7]): 1.9% | ID/g (Mus musculus [8]): 0.9% | ID/g (Mus musculus [9]): 3% | ID/g (Mus musculus [1]): 18.3% | ID/g (Mus musculus [10]): 19.2% | ID/g (Mus musculus [11]): 0.2% | ID/g (Mus musculus [12]): 1.5% | ID/g (Mus musculus [13]): 10.5% | ID/g (Mus musculus [14]): 4.3% | ID/g (Mus musculus [15]): 19.5% | ID/g (Mus musculus [16]): 3.2% | ID/g (Mus musculus [17]): 1.1% | ID/g (Mus musculus [18]): 1.5% | ID/g (Mus musculus [19]): 3.7% | ID/g (Mus musculus [20]): 3.8% | ID/g (Mus musculus [21]): 0.7% | IC50 (SK-N-SH; Homo sapiens, SK-N-SH): 200 nM | IC50 (SK-N-SH; sk-n-sh): 200 nM | ID/g (Mus musculus [22]): 0.4% | ID/g (Mus musculus [23]): 18.2% | ID/g (Mus musculus [24]): 1.8% | ID/g (Mus musculus [25]): 1.9% | ID/g (Mus musculus [26]): 9.2% | ID/g (Mus musculus [27]): 6.8% | ID/g (Mus musculus [2]): 21.3% | ID/g (Mus musculus [28]): 0.7% | ID/g (Mus musculus [29]): 5.5% | ID/g (Mus musculus [30]): 9.7% | ID/g (Mus musculus [31]): 2.4% | ID/g (Mus musculus [32]): 0.1% | ID/g (Mus musculus [3]): 19.7% | ID/g (Mus musculus [33]): 5.5% | ID/g (Mus musculus [34]): 0.9% | ID/g (Mus musculus [35]): 3% | ID/g (Mus musculus [36]): 3.8% | ID/g (Mus musculus [37]): 0.1% | ID/g (Mus musculus [38]): 1.9% | ID/g (Mus musculus [39]): 4.5% | ID/g (Mus musculus [40]): 2.3% | ID/g (Mus musculus [41]): 3.8% | ID/g (Mus musculus [42]): 2.6% | ID/g (Mus musculus [43]): 1.7%
SMILES: N=C(N)NCc1ccc(F)c(I)c1

ID/g (Mus musculus [1]): 10.5% | ID/g (Mus musculus [23]): 21% | ID/g (Mus musculus [2]): 13.9% | ID/g (Mus musculus [3]): 23.8%
SMILES: N=C(N)NCc1cccc(F)c1 [M-FLUOROBENZYLGUANIDINE]
